Screening results (PubChem)
LYPLA1 inh: LYPLA1 (human) inhibition in PME1 counter-screen; O75608; recombinant LYPLA1, FP-Rh probe fluorescence polarization; inhibition, % at 5.9 µM; 320,000 tested, 0.16% active; AID 2174;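 active means inhibition above the mean of all tested compounds plus 3 SD, set per campaign, cut at about 14% in these data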;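 further: inhibitors block serine hydrolase probe labeling of LYPLA1 so polarization falls; 0% = enzyme with DMSO and 100% = wells lacking LYPLA1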
Fam108B counter: counter-screen for RBBP9 inhibitors: inhibitors of mouse Fam108B | recombinant Fam108B, FP-Rh probe fluorescence polarization | inhibition, % at 9.51 µM | 300,000 tested, 0.33% active | AID 1947;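 active means inhibition above the screen mean inhibition plus 3 SD, computed separately per campaign, cut at about 18% in these data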;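 further: inhibitors lower polarization as less probe binds the enzyme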
PAD4 inh: inhibitors of human PAD4 | inhibition, % at 6.36 µM | 330,000 tested, 0.41% active | AID 485272 | recombinant PAD4, RCA probe fluorescence polarization | Q9UM07;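 active means percent inhibition above a cutoff equal to the mean of all tested compounds plus 3 SD, cut at about 15% in these data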;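 further: 0% = PAD4 with RCA probe and DMSO and 100% = probe without PAD4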
LYPLA2 counter: counter-screen for PME1 inhibitors: inhibitors of human LYPLA2; 320,000 tested, 0.38% active; O95372; AID 2177; recombinant LYPLA2, FP-Rh probe fluorescence polarization; inhibition, % at 5.9 µM;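 active means inhibition above the screen-wide mean plus 3 SD, limit set per campaign, cut at about 26% in these data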;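 further: 0% = LYPLA2 with DMSO and 100% = wells lacking LYPLA2 enzyme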
Target sequence (O95372 whole entry, looked up): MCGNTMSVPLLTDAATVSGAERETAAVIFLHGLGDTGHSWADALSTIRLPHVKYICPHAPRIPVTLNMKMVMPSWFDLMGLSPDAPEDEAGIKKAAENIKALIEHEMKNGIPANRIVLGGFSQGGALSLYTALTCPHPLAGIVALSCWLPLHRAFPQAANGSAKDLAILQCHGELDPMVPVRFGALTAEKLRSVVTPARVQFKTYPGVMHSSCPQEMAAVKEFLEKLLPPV
PME-1 inh: blocks human protein phosphatase methylesterase 1; inhibition, % at 5.9 µM; 320,000 tested, 0.53% active; Q9Y570; recombinant PME-1, FP-Rh probe fluorescence polarization; AID 2130;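 active means inhibition above the campaign mean of all compounds plus 3 SD, cut at about 26% in these data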;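 further: competitive labeling of PME-1 active site by serine hydrolase directed probe; 0% = PME-1 with DMSO and 100% = wells lacking PME-1 enzyme; inhibitors block probe labeling so polarization falls and inhibition rises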
RBBP9 inh: blocks human serine hydrolase RBBP9. O75884. recombinant RBBP9, FP-Rh probe fluorescence polarization. inhibition, % at 7.94 µM. 220,000 tested, 0.2% active;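 active means inhibition above the campaign mean of all tested compounds plus 3 SD, cut at about 14% in these data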;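 further: plate controls were DMSO wells with RBBP9 for no effect and wells lacking RBBP9 protein for full effect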
Target sequence (O75884 whole entry, looked up): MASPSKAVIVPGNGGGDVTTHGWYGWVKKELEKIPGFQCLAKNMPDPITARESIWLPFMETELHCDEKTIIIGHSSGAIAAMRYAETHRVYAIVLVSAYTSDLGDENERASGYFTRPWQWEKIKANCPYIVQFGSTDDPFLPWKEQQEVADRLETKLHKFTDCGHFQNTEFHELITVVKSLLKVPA
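Test system: recombinant human RBBP9; Timing: 30 min then 45 min, 25 °C; Detection: fluorescence polarization; Control set: RBBP9 with DMSO as uninhibited control, no-protein wells as full inhibition; Compound dosing: one concentration, 7.94 µM nominal, 0.794% DMSO; Probe or stimulus: FP-Rh activity-based probe, 375 nM before mixing.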
* hit, by the source's call; / = no result shown. A selection: hits, their analogues and other compounds. The true share with any hit is near 1.3%.

SMILES	LYPLA1 inh	Fam108B counter	PAD4 inh	LYPLA2 counter	PME-1 inh	RBBP9 inh
CSc1nsc(/C=C/Nc2ccc(F)cc2)c1C#N	-5	6	-9	-8	6	0
CSc1nc2ccc3nc(NC(=O)c4ccc(C)cc4)sc3c2s1	-2	-12	-6	-6	-5	-2
CCN(CC)C(=O)c1csc(Nc2cccc3ccccc23)n1	5	1	-1	3	37*	/
CSc1ccc(C=NNc2ccc(S(=O)(=O)Nc3ccccc3C(=O)O)cc2[N+](=O)[O-])cc1	/	/	-6	/	/	/
CN1C(=O)/C(=C/c2ccccc2Cl)Sc2ccc(C(=O)NCc3cccnc3)cc21	-11	-13	-3	9	-15	-19
Cn1nnnc1N=N/C(=N/Nc1ccccc1)c1ccccc1	-2	4	3	1	8	2
COc1ccc(S(=O)(=O)Nc2cc(Sc3ncn[nH]3)c(O)c3ccccc23)cc1	/	/	/	/	/	12
O=C(N=Nc1c(O)[nH]c2ccccc12)c1cccs1	3	5	3	2	28*	-5
COc1ccc(/C=N/Nc2nc3ccccc3o2)cc1O	-3	1	2	-8	48*	-1
CC(=O)N1CC=C2C(C#N)=C(N)C(C#N)(C#N)C(CCc3ccccc3)C2C1 (stereo not drawn)	-3	-2	-5	1	11	-2
Oc1c(C=NCc2ccncc2)sc2ccccc12	-5	-4	16*	-7	2	-2
O=C(N/N=C/c1cc2c(cc1Cl)OCO2)c1ccc2c(c1)OCCO2	-2	1	0	-4	-25	-5
Cc1ccc(Cl)cc1NC(=O)CN1C(=O)COc2ccc(S(=O)(=O)N3CCOCC3)cc21	1	0	3	6	0	/
COC(=O)c1ccc(COc2ccccc2/C=N/NC(=O)c2cccnc2)cc1	-2	-10	-1	36*	6	-3
Cc1ccc(N=Cc2nc(/C=C/c3cccc([N+](=O)[O-])c3)oc2O)cc1	-5	-1	0	3	27*	-7
COc1ccc(-c2cc(-c3cc(OC)ccc3O)[nH]n2)cc1	-8	13	-3	-4	66*	-7
CCN(CC(=O)Nc1c(F)cccc1F)C(=O)CCc1ccc(OC)cc1	-1	-1	3	-2	41*	-2
CC(=O)CCn1cc([N+](=O)[O-])nc1C	-1	0	-3	-1	-2	-2
COc1cc2c(cc1OC)CN(C(=O)c1ccc3[nH]c(C)c(C)c3c1)CC2	2	-2	-3	1	38*	/
O=C(CC1CCS(=O)(=O)C1)Nc1ccc[nH]c1=O (stereo not drawn)	2	2	-2	2	3	16*
Nc1c(C(=O)Nc2ccc(Br)cc2)sc2nc(-c3ccco3)ccc12	-22	14	-16	-14	36*	-8
CCc1nnc(NC(=O)CSc2nc(C)c3c(c2C#N)CCCC3)s1	0	5	0	3	33*	-4
COc1ccc(S(=O)(=O)N2CCCCCC2)cc1NC(=O)Cc1cc(OC)c(OC)c(OC)c1	-4	3	2	-2	57*	-7
COc1ccc(-c2noc3c2-c2nc(-c4ccccc4)sc2CC3)cc1	-5	-1	2	-14	-4	/
CCOc1cc(/C=C2/C(=N)N3OC(C)=CC3=NC2=O)ccc1OCCOc1ccccc1	-4	0	-2	-5	0	-12
Cn1c(SCC(=O)Nc2ccc(Cl)cc2F)nnc1-c1ccco1	-2	6	-3	-2	-9	/
CCn1c2ccccc2c2cc(NC(=O)c3ccccc3[N+](=O)[O-])ccc21	-1	13	2	-4	30*	-6
COc1ccc(N2CCN(c3ncnc4c3[nH]c3ccccc34)CC2)cc1	5	13	-1	10	32*	2
COc1ccccc1/C=C/CN1CCC(Oc2ccc(C(=O)N3CCCC3)cc2)CC1	3	3	-2	17	-1	/
COc1ccc(-c2cc(-c3ccc(Cl)cc3)n[nH]2)c(O)c1	-12	3	-5	-1	42*	/
